# A selection: hits, their analogues and other compounds. The true share with any hit is near 1.7%.
# Scp1 inh – Scp-1 phosphatase inhibitors, primary screen, biochemical, colorimetric, uHTS; AID 493091, 2011; inhibition, % at 20 µM; 0.88% of 340,000 active; Carboxy-terminal domain RNA polymerase II polypeptide A small phosphatase 1 (Homo …; Recombinant Scp1, phosphopeptide, malachite green phosphate absorbance;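 active = inhibition above about 50% at 20 µM, limit read from the data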;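 note: plate controls were DMSO wells with enzyme for no effect and wells lacking enzyme for full effect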
# Target sequence (Q9GZU7 76-261 limits assumed): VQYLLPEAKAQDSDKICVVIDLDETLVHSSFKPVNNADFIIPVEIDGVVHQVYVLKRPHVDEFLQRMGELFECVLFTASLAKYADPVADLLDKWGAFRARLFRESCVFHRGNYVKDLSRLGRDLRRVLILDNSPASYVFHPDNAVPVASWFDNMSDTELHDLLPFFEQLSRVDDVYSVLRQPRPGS
#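 Assay system: SCP-1 catalytic fragment, aa 76-261 | Buffer or medium: Tris acetate buffer pH 5.5 with MgCl2 and Tween-20 | Compound: One concentration, 20 µM, with 1.0% DMSO | Also added: Phospho 17-mer peptide substrate | Signal: Absorbance at 630 nm | Incubation: 45 min enzyme reaction at room temperature | Measure: % inhibition of SCP-1 phosphate liberation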
# DNMT1 block – human DNMT1 methyltransferase inhibitors, primary screen, biochemical, molecular beacon, fluorescence, HinP1I cleavage, uHTS | inhibition (reported as % activation of signal), % at 10 µM | 0.83% of 360,000 active | AID 588458, 2011 | DNA (cytosine-5)-methyltransferase 1 (Homo sapiens), P26358; in the data active = inhibition above about 50%
# LMPTP inh – LMPTP phosphatase inhibitors, primary screen, biochemical, fluorescence intensity, uHTS; AID 651560, 2012; 0.22% of 360,000 active; inhibition, % at 20 µM; recombinant LMPTP-A, OMFP fluorogenic substrate; Low molecular weight phosphotyrosine protein phosphatase (Homo sapiens), P24666;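 active = compounds that cut the enzyme signal by at least half of the control window in the single-dose screen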;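 note: plate controls were DMSO wells with enzyme plus substrate for no effect and substrate without enzyme for full effect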
# Target sequence (P24666 whole entry, looked up): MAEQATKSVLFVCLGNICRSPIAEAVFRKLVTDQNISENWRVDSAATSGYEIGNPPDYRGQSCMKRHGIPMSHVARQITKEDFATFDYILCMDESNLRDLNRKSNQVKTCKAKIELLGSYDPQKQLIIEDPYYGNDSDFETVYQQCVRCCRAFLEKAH
#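 Assay system: LMPTP-A, protein tyrosine phosphatase of low molecular weight / Medium: pH 6.0 Bis-Tris buffer with DTT and Triton X-100 / Schedule: 50 min enzyme reaction at room temperature, protected from light / Measured by: endpoint fluorescence intensity from OMFP dephosphorylation / Read-out basis: % inhibition relative to no-enzyme and uninhibited control wells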
# SUMO1 PPI mod – modulators of SUMO1 protein-protein interactions, primary screen, biochemical, uHTS. Small ubiquitin-related modifier 1 (Homo sapiens), P63165. SUMO1 binding to a labelled peptide, TR-FRET, 1 h. inhibition, % at 20 µM. 0.33% of 360,000 active. AID 602429, 2012; in the data active = inhibition above about 37%
# Target sequence (P63165 whole entry, looked up): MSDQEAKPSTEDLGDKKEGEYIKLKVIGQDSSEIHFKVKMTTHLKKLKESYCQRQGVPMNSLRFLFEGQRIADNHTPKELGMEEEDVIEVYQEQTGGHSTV
# STEP inh – STEP phosphatase inhibitors, primary screen, biochemical, fluorescence intensity, uHTS | Tyrosine-protein phosphatase non-receptor type 5 (Homo sapiens), P54829 | recombinant STEP, OMFP fluorogenic substrate | inhibition, % at 20 µM | 0.25% of 360,000 active | AID 588621, 2011;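 active = inhibition at 20 µM, scaled per plate between control wells, above about 37%, limit read from the data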;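 note: 0% = DMSO with enzyme and substrate and 100% = substrate only without enzyme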
#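 System: STEP (striatal-enriched tyrosine phosphatase) enzyme, cell-free; medium: Bis-Tris pH 6.0 buffer with DTT, detergent; dosing: 20 µM, 1% DMSO; times: reaction 20 min, ambient temperature; detection: fluorescence, 480/540 nm; read-out basis: normalized % inhibition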
# Scp1 confirm – Scp-1 phosphatase inhibitors, retest, confirmation, biochemical, colorimetric, single concentration. shares compounds with Scp1 inh. recombinant SCP-1 catalytic domain, phosphate release, malachite green absorbance. inhibition, % at 20 µM. 61% of 2,500 active. AID 540281, 2011;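 active = inhibition of at least 30% at 20 µM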;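 note: plate controls were DMSO with enzyme for no effect and buffer wells lacking enzyme for full effect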
# MG interference – colorimetric readout interference by compounds, confirmation, artefact control for Scp-1 inhibitor project, biochemical, single concentration; shares compounds with Scp1 inh; apparent inhibition (interference), % at 20 µM; AID 540313, 2011; Colorimetric interference counterscreen, malachite green absorbance 630 nm; 2,500 tested, under 10 active;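 active = inhibition of at least 30% at 20 µM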;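 note: compounds added after enzyme reaction finished so only phosphate colour detection is probed; plate controls were DMSO wells with completed Scp-1 reaction for no effect and substrate wells lacking enzyme for full effect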
# Scp-1 Tm shift – Scp-1 binding by thermal shift, confirmation, orthogonal assay for Scp-1 inhibitor project, biophysical, differential scanning fluorimetry. shares compounds with Scp1 inh. Recombinant SCP1, Sypro Orange thermal shift Tm. thermal shift relative to vanadate control, % at 40 µM. 25% of 1,500 active;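 active = substances whose mean melting-temperature shift, as a percentage of the reference inhibitor's shift, reaches about 5.3%, limit read from the data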;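 note: 0% = Tm of DMSO wells and 100% = Tm with sodium orthovanadate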
# DNMT1 interf DR – spectral interference with molecular beacon fluorescence, dose response, artefact control for DNMT1 inhibitor project, biochemical, fluorescent molecular beacon; shares compounds with DNMT1 block; spectral interference counter-screen; IC50, µM; 200 tested, under 10 active; AID 602382, 2012
# DNMT1 inh conf – DNMT1 methyltransferase inhibitor retest, confirmation, biochemical, molecular beacon, fluorescence, single concentration; shares compounds with DNMT1 block; DNMT1 molecular beacon HinP1I cleavage; inhibition, % at 10 µM; 8% of 2,300 active; AID 602385, 2012;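 active = average inhibition of at least 30% in the single-concentration confirmation test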
# DNMT1 interf – beacon fluorescence artifact counter-screen; shares compounds with DNMT1 block; DNMT1 molecular beacon spectral interference counterscreen, fluorescence 485/520; activation (fluorescence interference), % at 10 µM; 1% of 2,300 active; AID 602387;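 active = activation of at least 30% at 10 µM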;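 note: DNMT1 catalytic domain with a HinP1I cleavage step and a FAM/dabcyl DNA beacon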
# STEP conf – STEP phosphatase inhibitor hit confirmation, biochemical, fluorescence intensity, single concentration. shares compounds with STEP inh. recombinant STEP, OMFP fluorogenic substrate. inhibition, % at 20 µM. 32% of 520 active. AID 623866, 2012;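 note: 0% = enzyme with substrate plus DMSO and 100% = substrate without enzyme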
# Starred values were filed as active, the others as inactive; · = no result given; ! = not confirmed by another sample. Unless noted, the rule behind the calls is not given here.
SMILES,Scp1 inh,DNMT1 block,LMPTP inh,SUMO1 PPI mod,STEP inh,Scp1 confirm,MG interference,Scp-1 Tm shift,DNMT1 inh conf,DNMT1 interf,others
O=C1NC(=O)C(=Cc2ccc(-c3cc(Cl)ccc3[N+](=O)[O-])o2)C(=O)N1,69.3*,78.5*,23.0,11.0,8.8,·,·,·,1.6,-2.9,
Cc1ccc2c(c1Cl)NC(C(=O)O)C1CC(Sc3ccccc3[N+](=O)[O-])C(Cl)C21 (configuration not stated),59.5*,70.7*,41.6,30.5,4.7,65.1*,-15.6,17.7*,22.1,1.0,
CCCC[N+]12CCC(CC1)C(C(=O)c1cccs1)C2 (configuration not stated),98.0*,-2.9,-0.1,-7.0,-2.4,103.1*,6.1,-4.5,·,·,
Cn1c[n+](C)cc1C(O)c1ccccc1 (configuration not stated),92.2*!,-0.9,-0.8,-0.2,-2.2,84.3*,-10.9,-1.3,·,·,
CCN(CC)c1ccc(/C=C2\C(=O)NC(=O)N(Cc3ccco3)C2=O)cc1,-0.8,39.2,0.0,5.5,-3.2,·,·,·,·,·,
N#Cc1ccc(NC(=S)N2Cc3ccccc3-n3nncc3C2)cc1,·,0.5,-0.3,5.1,-0.8,·,·,·,·,·,
CC(=O)Nc1ccc(N=Cc2c(O)n(Cc3ccco3)c(=O)[nH]c2=O)cc1,72.5*,2.2,1.1,55.2*,6.3,51.0*,-6.5,-5.5,·,·,
CC(=O)N1CCCSC1=Nc1ccccc1,-7.4,2.3,-1.9,3.9,-0.3,·,·,·,·,·,
O=C1NC(=O)C(=Cc2ccc(-c3ccccc3[N+](=O)[O-])o2)C(=O)N1,42.2,2.5,1.3,-15.6,2.6,·,·,·,·,·,
c1ccc2[nH]c(CCN3CCCCC3)nc2c1,·,-4.5,1.9,-15.3,0.8,·,·,·,·,·,
Cc1cc(/C=C2\C(=O)NC(=O)N(c3ccccc3F)C2=O)c(C)n1-c1cc(C(=O)O)cc(C(=O)O)c1,54.7*,87.2*,1.2,13.2,41.6*,31.7*,-15.3,9.9*,27.0,0.9,DNMT1 interf DR=>99
COc1ccc(CN2C(=O)NC(=O)/C(=C/c3ccoc3)C2=O)cc1,71.5*,100.8*,24.4,32.5,67.6*,70.6*,-13.4,0.7,10.8,-1.4,
S=C(NCCc1ccccc1)N1Cc2cc(N3CCCCC3)ccc2-n2nncc2C1,·,-12.7,2.2,-26.0,-0.4,·,·,·,·,·,
CCOC(=O)c1c(N)n(CCN2CCCCC2)c2nc3ccccc3nc12,-6.6,-7.1,0.8,-5.8,0.0,·,·,·,·,·,
O=C1NC(=O)N(CCc2ccc(F)cc2)C(=O)/C1=C/c1ccco1,91.7*,98.4*,65.8*,80.4*,47.7*,66.4*,-15.6,-1.2,4.8,-0.4,
CC[N+](C)(CC)CCCCOc1ccc2c(c1)C(=O)c1cc(OCCCC[N+](C)(CC)CC)ccc1-2,102.7*,53.6*,3.1,-47.7,2.5,62.0*,-2.1,0.9,39.1*,-6.8,DNMT1 interf DR=>99
COc1cccc(C(c2nnnn2Cc2ccccc2)N2CCC3(CC2)C(=O)NCN3c2ccccc2)c1OC (configuration not stated),·,-11.0,5.6,8.1,3.3,·,·,·,·,·,
CN1C(=O)NC(=O)/C(=C\c2ccc([N+](=O)[O-])o2)C1=O,53.0*,101.1*,10.7,33.7,44.3*,·,·,·,112.3*,-2.0,DNMT1 interf DR=>99
O=C(O)CCn1cc(C=C2C(=O)NC(=S)NC2=O)c(-c2cccc(Cl)c2)n1,67.1*,-0.1,-0.4,7.8,-2.1,42.4*,-13.4,-18.5,·,·,
CCN(CC)P(=O)(NC(=O)C(Cl)(Cl)Cl)N(CC)CC.[Cl-].[Cl-].[Cl-].[Nd+3],101.3*,27.3,44.5,106.7*,87.2*,70.3*,-17.0,-8.5,·,·,STEP conf=25.3*
Cc1ccc(C(O)(C(=O)OC(C)C)C(O)c2ccccc2)cc1 (configuration not stated),·,·,-1.1,-0.4,·,·,·,·,·,·,
CN1C(=O)/C(=C\c2ccc(Br)s2)C(=O)NC1=S,0.5,-0.4,6.2,14.3,6.5,·,·,·,·,·,
CN1CCc2cc(O)cc3c2[C@H]1Cc1ccc(O)c(O)c1-3,-16.4,-2.2,0.9,-4.1,2.3,·,·,·,·,·,
CCOc1ccccc1N=C1SCCCN1C,54.7*,1.7,0.1,-1.0,0.5,66.6*,-11.5,-6.8,·,·,
CCCCn1c(NC(=O)c2ccc(Br)o2)c(C(=O)OCC)c2nc3ccccc3nc21,-3.2,70.3*,1.5,44.9*,-0.6,·,·,·,-0.6,-4.5,
CC12C=CC(=O)C=C1CC(O)C1C2CCC2(C)C1CCC2(C)O (configuration not stated),-7.7,1.6,-0.9,-3.2,0.8,·,·,·,·,·,
COc1ccc(C(=O)N/N=C/C23CC[C@@H](O)CC2(O)CC[C@@H]2[C@@H]3CCC3(C)C(C4=CC(=O)OC4)CCC23O)cc1 (some centres not stated),56.3*,-1.5,-1.4,1.6,1.0,2.0,-7.6,·,·,·,
CCOC(=O)[C@]12Cc3cc(Cl)ccc3[C@H]1N(C1CCCCC1)C(=O)c1ccccc12,·,·,3.5,8.7,·,·,·,·,·,·,
Cc1cc(/C=C2/C(=O)NC(=O)N(C)C2=O)c(C)n1-c1ccccc1,-6.5,1.7,2.0,-9.6,-2.9,·,·,·,·,·,
O=C1NC(=O)C2(CCN(c3ccccc3)CC2)C(=O)N1,-7.6,-3.3,-1.3,3.4,-1.4,·,·,·,·,·,

# Source: PubChem
